Reference: ChEMBL document CHEMBL4342524, “Discovery of M-808 as a Highly Potent, Covalent, Small-Molecule Inhibitor of the Menin-MLL Interaction with Strong In Vivo Antitumor Activity” (J Med Chem, 2020)
Activity calls are given as the source filed them. No cut-off for these calls is given here.

Columns and labels:
Mus musculus [1] = test: Downregulation of Hoxa9 expression in tumors of CB-17 SCID mouse xenografted with human MV4-11 cells at 10 mg/kg, iv administered as single dose and measured after 24 hrs by RT-qPCR analysis; format: functional, organism-based
In short: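 MV4;11 subcutaneous xenografts in female C.B-17 SCID mice; single IV dose of 10 mg/kg or vehicle. Tumors collected 24 h post-dose, 3 mice per group, snap-frozen and powdered. Total RNA converted to cDNA; HOXA9, MEIS1 and GAPDH measured by TaqMan real-time PCR; relative expression by comparative Ct.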

[2] = Toxicity in CB-17 SCID mouse xenografted with human MV4-11 cells assessed as effect on clinical signs at 10 to 25 mg/kg, iv administered every other day for 1 week (11 doses); format: organism-based; conditions: in vivo, 168 h
In short: (§1)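 Female C.B-17 SCID mice inoculated s.c. in the flank with 5 × 10^6 MV4;11 cells in 0.1 mL 1:1 PBS/Matrigel (final Matrigel 5 mg/mL). Dosed IV every other day, 3 times per week, 11 doses in total; vehicle-only control group. Tumor volume by calipers as (A × B²)/2, and body weight, measured 2–3 times weekly during treatment and at least weekly afterward. Toxicity signs monitored.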

[3] = Toxicity in SCID mouse assessed as drug tolerability at 25 mg/kg, iv administered every other day for 1 week; format: organism-based; conditions: in vivo, 168 h
Menin (Homo sapiens) [4] = biological target: T1, Menin (Homo sapiens) (UniProt O00255); test: Covalent binding affinity to human menin assessed as protein-compound complex formation at protein to compound ratio of 1:1.2 after 1 hr by LC-MS analysis relative to control
T1 sequence (whole entry): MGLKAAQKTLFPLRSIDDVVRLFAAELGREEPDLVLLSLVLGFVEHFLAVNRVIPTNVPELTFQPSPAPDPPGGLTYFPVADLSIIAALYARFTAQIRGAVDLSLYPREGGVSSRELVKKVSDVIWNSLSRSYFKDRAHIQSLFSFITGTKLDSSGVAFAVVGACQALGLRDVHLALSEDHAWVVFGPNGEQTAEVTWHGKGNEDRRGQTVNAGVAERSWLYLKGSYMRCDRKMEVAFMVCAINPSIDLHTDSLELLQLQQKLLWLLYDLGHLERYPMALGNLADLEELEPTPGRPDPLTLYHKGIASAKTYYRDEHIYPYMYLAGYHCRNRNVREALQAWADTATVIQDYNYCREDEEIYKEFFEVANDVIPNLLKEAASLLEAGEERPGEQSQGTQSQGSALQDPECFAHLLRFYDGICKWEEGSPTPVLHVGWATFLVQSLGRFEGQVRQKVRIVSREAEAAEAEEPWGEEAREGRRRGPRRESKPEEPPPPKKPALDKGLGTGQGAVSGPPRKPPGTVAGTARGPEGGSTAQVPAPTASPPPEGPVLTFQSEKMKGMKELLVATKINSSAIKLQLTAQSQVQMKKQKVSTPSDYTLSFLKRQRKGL
In short: (§2)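 Diluted to 1 mg/mL, then run on reverse-phase C4 LC with a 5–100% MeCN/0.2% formic acid gradient and Q-TOF MS. Intact masses obtained by maximum-entropy deconvolution.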

[5] = Toxicity in SCID mouse assessed as drug tolerability at 10 mg/kg, iv administered every other day for 1 week; format: organism-based; conditions: in vivo, 168 h
Mus musculus [6] = test: In vivo inhibition of Menin-MLL protein-protein interaction in CB-17 SCID mouse xenografted with human MV4-11 cells assessed as reduction in MEIS1 expression in tumor at 25 mg/kg, iv measured after 6 to 24 hrs by RT-qPCR analysis; format: functional, organism-based
In short: (§3)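 MV4;11 flank xenografts in female C.B-17 SCID mice given a single 25 mg/kg IV dose or vehicle. Tumors harvested at 6, 24 and 48 h, 3 mice per time point, and frozen in liquid N2. RNA extracted; HOXA9 and MEIS1, with GAPDH, quantified by TaqMan qRT-PCR using the comparative Ct method.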

Menin [7] = biological target: T2, Menin (Homo sapiens, UniProt O00255); test: Inhibition of fluorescent labeled tracer binding to Menin (unknown origin) after 1 hr by fluorescence polarization competitive binding assay
T2 sequence (O00255 whole entry): T1 sequence (whole entry)
In short: (§4)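 Competitive FP assay: 4 nM menin and 2 nM fluorescein-labeled tracer (final concentrations) in PBS with 100 μg/mL bovine γ-globulin and 0.01% Triton X-100. Compounds added from DMSO at varying concentrations and incubated 1 h at room temperature. IC50 obtained by nonlinear sigmoidal fitting of the FP decrease against total compound concentration.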

[8] = Toxicity in CB-17 SCID mouse xenografted with human MV4-11 cells assessed as effect on body weight at 10 to 25 mg/kg, iv administered every other day for 1 week (11 doses); format: organism-based; conditions: in vivo, 168 h; in short: as §1
MOLM-13 = test: Growth inhibition of human MOLM13 cells after 7 days by WST-8 assay; format: functional, cell-based; conditions: MOLM-13, 168 h
In short: (§5)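 Cells cultured in IMDM or RPMI 1640 with 10% FBS at 37 °C, 5% CO2. Growth read by WST-8 at 450 nm after at least 1 h with reagent. Signals normalized to untreated cells and IC50 fitted by nonlinear regression; mean and SD from three independent experiments.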

MV4-11 [9] = test: Antitumor activity against human MV4-11 cells xenografted in CB-17 SCID mouse assessed as tumor volume at 25 mg/kg, iv administered every other day for 1 week (11 doses) and measured on day 35 post treatment (reference value: 92 mm3); format: functional
Mus musculus [10] = test: In vivo inhibition of Menin-MLL protein-protein interaction in CB-17 SCID mouse xenografted with human MV4-11 cells assessed as reduction in HOXA9 expression in tumor at 25 mg/kg, iv measured after 6 to 24 hrs by RT-qPCR analysis; format: functional, organism-based; in short: as §3
Menin (Homo sapiens) [11] = biological target: T1, Menin (Homo sapiens); test: Covalent binding affinity to human menin assessed as protein-compound complex formation at protein to compound ratio of 1:1.2 measured after overnight incubation by LC-MS analysis relative to control; in short: as §2
HL-60 = test: Growth inhibition of human HL60 cells after 7 days by WST-8 assay; format: functional, cell-based; conditions: HL-60, 168 h; in short: as §5
MV4-11 [12] = test: Growth inhibition of human MV4-11 cells after 7 days by WST-8 assay; format: functional, cell-based; conditions: MV4-11, 168 h; in short: as §5
MV4-11 [13] = test: Antitumor activity against human MV4-11 cells xenografted in CB-17 SCID mouse assessed as tumor growth inhibition at 25 mg/kg, iv administered every other day for 1 week (11 doses) and measured on day 35 post treatment relative to control; format: functional; conditions: MV4-11, iv, read-out: TGI
Mus musculus [14] = test: Downregulation of MEIS1 expression in tumors of CB-17 SCID mouse xenografted with human MV4-11 cells at 10 mg/kg, iv administered as single dose and measured after 24 hrs by RT-qPCR analysis relative to control; format: functional
In short: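 Female C.B-17 SCID mice bearing subcutaneous MV4;11 flank xenografts were given a single IV dose (vehicle control). Tumors were harvested at 24 h, 3 mice per time point, snap-frozen in liquid N2 and ground. Total RNA was reverse-transcribed, and HOXA9, MEIS1 and GAPDH were measured by TaqMan real-time PCR. Relative expression was calculated by the comparative Ct method.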

MV4-11 [15] = test: Antitumor activity against human MV4-11 cells xenografted in CB-17 SCID mouse assessed as effect on tumor growth at 10 mg/kg, iv administered every other day for 1 week (11 doses); format: functional, organism-based; in short: as §1
[16] = Toxicity in SCID mouse assessed as reduction in body weight at 25 mg/kg, iv administered every other day for 1 week relative to control; format: organism-based; design: scale not given: the % may be the effect or the level left; conditions: in vivo, 168 h
Menin [17] = biological target: T2, Menin; test: Inhibition of menin (unknown origin) by fluorescence polarization assay; in short: as §4

Row | Compound | Activity (Menin (Homo sapiens) [4]) [%] | IC50 (MOLM-13) [nM] | Activity (Menin (Homo sapiens) [11]) [%] | IC50 (HL-60) [nM] | IC50 (MV4-11 [12]) [nM] | further results
1 | COC(=O)N[C@H]1CCC[C@@H]1[C@](CN1CCC1)(c1cccc(F)c1)C1CCN(CC2CN(c3ccc(S(=O)(=O)C4CN(C(=O)/C=C/CN5CCCCC5)C4)cc3)C2)CC1 | 75 | 4 | 100 | 2800 | 1 | Activity (Mus musculus [1]): Active; Activity [2]: Non-Toxic; Activity [3]: Non-Toxic; Activity [5]: Non-Toxic; inhibition (Mus musculus [6]): Active; IC50 (Menin [7]): 2.6 nM; Activity [8]: Non-Toxic; Activity (MV4-11 [9]): 59 mm3; inhibition (Mus musculus [10]): Active; inhibition in vivo at 25 mg/kg (MV4-11 [13]): 97%; fold change (FC) (Mus musculus [14]): >2; Activity (MV4-11 [15]): inactive
2 | COC(=O)N[C@H]1CCC[C@@H]1[C@](CN1CCC1)(c1cccc(F)c1)C1CCN(CC2CN(c3ccc(S(=O)(=O)C4CN(C(=O)/C=C/CN(C)C)C4)cc3)C2)CC1 | 75 | 8 | 100 | 3000 |  | Activity (Mus musculus [1]): Active; Activity [5]: Non-Toxic; fold change (FC) (Mus musculus [14]): >2; Activity [16]: > 10%
3 | COC(=O)N[C@H]1CCC[C@@H]1[C@](CN(C)C)(c1cccc(F)c1)C1CCN(CC2CN(c3ccc(S(=O)(=O)C4CN(C(=O)/C=C/CN(C)C)C4)cc3)C2)CC1 |  | 2 |  | 700 | 1.1 | 
4 | COC(=O)N[C@H]1CCC[C@@H]1[C@](CN1CCC1)(c1cccc(F)c1)C1CCN(CC2CN(c3ccc(S(=O)(=O)C4CN(C(=O)/C=C/CN5CCCC5)C4)cc3)C2)CC1 | 100 | 9 | 100 | 2100 |  | Activity (Mus musculus [1]): Active; Activity [5]: Non-Toxic; fold change (FC) (Mus musculus [14]): >2; Activity [16]: > 10%
5 | COC(=O)N[C@H]1CCC[C@@H]1[C@](CN1CCC1)(c1cccc(F)c1)C1CCN(CC2CN(c3ccc(S(=O)(=O)C4CN(C(=O)/C=C/CN5CCC5)C4)cc3)C2)CC1 | 75 | 3 | 100 | 2100 |  | 
6 | CCc1nccn1C[C@@](c1cccc(F)c1)(C1CCN(CC2CN(c3ccc(S(=O)(=O)C4CN(C(=O)/C=C/CN(C)C)C4)cc3)C2)CC1)[C@H]1CCC[C@@H]1NC(=O)OC | 100 | 11 | 100 | > 10000 | 2 | IC50 (Menin [7]): 1.7 nM
7 | COC(=O)N[C@H]1CCC[C@@H]1[C@](CN1CCCCC1)(c1cccc(F)c1)C1CCN(CC2CN(c3ccc(S(=O)(=O)C4CN(C(=O)/C=C/CN(C)C)C4)cc3)C2)CC1 |  | 157 |  | 600 | 40 | 
8 | COC(=O)N[C@H]1CCC[C@@H]1[C@](CN1CCC1)(c1cccc(F)c1)C1CCN(CC2CN(c3ccc(S(=O)(=O)C4CN(C(=O)/C=C/CN5CCC(F)CC5)C4)cc3)C2)CC1 | 20 | 21 | 100 | 3600 | 3 | 
9 | COC(=O)N[C@H]1CCC[C@@H]1[C@](Cn1ccnn1)(c1cccc(F)c1)C1CCN(CC2CN(c3ccc(S(=O)(=O)C4CN(C(=O)/C=C/CN(C)C)C4)cc3)C2)CC1 |  | 14 |  | 4800 |  | 
10 | COC(=O)N[C@H]1CCC[C@@H]1[C@](CN1CCCC1)(c1cccc(F)c1)C1CCN(CC2CN(c3ccc(S(=O)(=O)C4CN(C(=O)/C=C/CN(C)C)C4)cc3)C2)CC1 |  | 15 |  | 1400 | 5 | 
11 | C=CC(=O)N1CC(S(=O)(=O)c2ccc(N3CC(CN4CCC([C@@](CN5CCC5)(c5cccc(F)c5)[C@H]5CCC[C@@H]5NC(=O)OC)CC4)C3)cc2)C1 | 50 | 374 | 75 | 2600 | 23 | 
12 | COC(=O)N[C@H]1CCC[C@@H]1[C@](CN1CCC1)(c1cccc(F)c1)C1CCN(CC2CN(c3ccc(S(=O)(=O)C4CN(C(=O)/C=C/CN5CC(F)C5)C4)cc3)C2)CC1 | 20 | 3 | 75 | 2000 | 1 | 
13 | COC(=O)N[C@H]1CCC[C@@H]1[C@](CN1CCC1)(c1cccc(F)c1)C1CCN(CC2CN(c3ccc(S(=O)(=O)C4CN(C(=O)/C=C/CN5CC(F)(F)C5)C4)cc3)C2)CC1 | 0 | 15 | 0 | 2800 | 4 | 
14 | COC(=O)N[C@H]1CCC[C@@H]1[C@](C#N)(c1cccc(F)c1)C1CCN(CC2CN(c3ccc(S(=O)(=O)C4CN(C(=O)/C=C/CN(C)C)C4)cc3)C2)CC1 | 95 | 19 | 100 | 1500 | 4 | IC50 (Menin [17]): 3.3 nM
15 | COC(=O)N[C@H]1CCC[C@@H]1[C@](CN1CCC1)(c1cccc(F)c1)C1CCN(CC2CN(c3ccc(S(=O)(=O)C4CN(C(=O)/C=C/CN5CCC(F)(F)CC5)C4)cc3)C2)CC1 | 0 | 20 | 0 | 3200 | 4 | 
